Data on two molecules can be found in ChEMBL document CHEMBL4033800, “Further Developments of the Phenyl-Pyrrolyl Pentane Series of Nonsteroidal Vitamin D Receptor Modulators as Anticancer Agents” (J Med Chem, 2018).

The subject of series [1] is PC-3. Kind of series: Antiproliferative activity against human PC3 cells after 48 hrs by MTT assay. It is filed as functional, cell-based. Particulars: PC-3, 48 h. For orientation: Tetrazolium assays rely on reduction of a dye to a coloured formazan, in cell work by metabolically active cells.
For series [2], the system named is MCF7. The experiment in a line: Induction of apoptosis in human MCF7 cells assessed as upregulation of Bak mRNA levels at 1 uM after 24 hrs by RT-qPCR analysis. It is filed as functional, cell-based.
For series [3], the system named is MCF7. Kind of series: Antitumor activity against human MCF7 cells xenografted in BALB/c nude mouse assessed as reduction in tumor cell proliferation at 10 mg/kg, ip administered every other day by Ki-67 staining based microscopic analysis. In kind it is functional, organism-based. In short, it runs like this:
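MCF7 orthotopic tumors from nude mice given 10 mg/kg i.p. were sectioned and immunostained for Ki-67. Ki-67-positive area was scored as a percentage of total nuclear area per field (n=10 fields, 400×) and normalized to the calcitriol group.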
(In general: Xenograft models place foreign cells or tissue in a host animal.)

The nature of series [4]: Half life in Sprague-Dawley rat at 5 mg/kg, iv by HPLC analysis. It is filed as ADME, organism-based. Conditions: in vivo. In short, it runs like this:
(§1)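 Male Sprague-Dawley rats (180−220 g), 4 per group, dosed at 5 mg/kg i.v., 20 mg/kg i.p. or 20 mg/kg p.o. Parameters given as mean ± SD (n = 4).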

The test system of series [5] is MCF7. The experiment in a line: Induction of apoptosis in human MCF7 cells xenografted in BALB/c nude mouse at 10 mg/kg, ip administered every other day by TUNEL assay. It is filed as functional, organism-based. In short, it runs like this:
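Apoptosis in MCF7 orthotopic tumor sections from nude mice given 10 mg/kg i.p. was scored by TUNEL staining.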

Series [6] in a line: Drug uptake in human MCF7 cells at 1 uM after 10 mins by HPLC analysis. In kind it is ADME, cell-based. Particulars: mcf7, 10 min. In short, it runs like this: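 MCF7 cells were given 1 µM compound in medium with 10% FBS for 10 or 30 min. Cells and medium were extracted separately with chloroform/methanol (3:1, v/v) and analysed by HPLC. Mean ± SEM, n = 3.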
The subject of series [7] is MCF7. The experiment in a line: Induction of cell cycle arrest in human MCF7 cells assessed as accumulation at G2/M phase at 1 uM after 24 hrs by propidium iodide-staining based flow cytometry (reference value: 12.41%). In kind it is functional. A general note: A flow cytometer gives signals particle by particle.
The nature of series [8]: AUC in Sprague-Dawley rat at 20 mg/kg, po measured up to 48 hrs post administration by HPLC analysis. It is filed as ADME, organism-based. Set-up: time < 48 hr, dose 20 mg/kg, route oral. Particulars: in vivo. In short, it runs like this:
as §1

Series [9] deals with T1, Vitamin D3 receptor (Homo sapiens) (UniProt P11473).
T1 sequence (whole entry): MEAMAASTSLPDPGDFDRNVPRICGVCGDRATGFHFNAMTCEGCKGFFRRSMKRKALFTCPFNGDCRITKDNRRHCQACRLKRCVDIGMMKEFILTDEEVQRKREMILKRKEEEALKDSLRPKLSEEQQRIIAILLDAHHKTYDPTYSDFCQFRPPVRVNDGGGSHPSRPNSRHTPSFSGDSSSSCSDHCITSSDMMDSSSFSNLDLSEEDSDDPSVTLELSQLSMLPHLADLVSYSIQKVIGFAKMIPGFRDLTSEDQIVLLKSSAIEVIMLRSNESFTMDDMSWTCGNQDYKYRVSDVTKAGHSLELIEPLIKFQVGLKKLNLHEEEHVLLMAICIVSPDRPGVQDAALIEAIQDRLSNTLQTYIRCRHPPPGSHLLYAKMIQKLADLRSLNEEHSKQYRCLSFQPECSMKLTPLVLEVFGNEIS
Kind of series: Transactivation of human GAL4-fused VRD expressed in HEK293 cells co-transfected with human RXRalpha/VDRE after 24 hrs by dual luciferase reporter gene assay. It is filed as cell-based.

Series [10] has as its target T2, Vitamin D3 receptor (Homo sapiens, UniProt P11473).
T2 sequence (P11473 whole entry): T1 sequence (whole entry)
The experiment in a line: Displacement of fluormone VDR red from human full length VDR after 4 hrs by fluorescence polarization assay.

The nature of series [11]: Clearance in Sprague-Dawley rat at 20 mg/kg, ip by HPLC analysis. Particulars: in vivo. It is filed as ADME, organism-based. In short, it runs like this: as §1
The subject of series [12] is MCF7. Kind of series: Induction of cell cycle arrest in human MCF7 cells assessed as upregulation of p21 mRNA levels at 1 uM after 24 hrs by RT-qPCR analysis. It is filed as functional, cell-based. In short, it runs like this: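 p21 and p27 mRNA levels were measured by real-time quantitative PCR in MCF7 cells treated at 1 µM for 24 h.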
Series [13] in a line: Drug metabolism in human MCF7 cells at 1 uM after 24 hrs by HPLC analysis. It is filed as ADME, cell-based. Particulars: read-out: Drug metabolism. In short, it runs like this: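 MCF7 cells were incubated 24 h with 1 µM compound, alongside a medium-only incubation without cells. Mixtures were extracted with chloroform/methanol (3:1, v/v) and quantified by HPLC. Mean ± SEM, n = 3.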

The subject of series [14] is Mus musculus. Kind of series: Hypercalcemic effect in ICR mouse at 30 mg/kg/day, ip administered for 7 days measured on day 8 post-dose by MTB-based assay relative to control. In kind it is ADME, organism-based. Conditions: in vivo, 168 h. In short, it runs like this: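 Mice were dosed i.p. over a 7-day period and serum calcium was then measured. Each dose level was compared with a vehicle-treated control group (saline cited as the comparator). Data are mean ± SEM, n = 6 per group. Significance versus vehicle was reported at p < 0.05, 0.01 and 0.001.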

Active and inactive are the calls of the source.

The term IC50 denotes the concentration that inhibits the measured activity by half. High values mean weaker potency, low ones greater potency. In general, half-life refers to the time needed for the level to fall by half in the phase considered. Broadly, the AUC is concentration integrated over time. Low values mean low exposure, high ones high exposure. As a reminder, the CL/F is clearance divided by bioavailability, as obtained after extravascular dosing. Consider `CCN(CC)CCCNC(=O)c1ccc(C(CC)(CC)c2ccc(OCCC(O)(CC)CC)c(C)c2)n1CC`, for which the values for the IC50 in [1] and in series [10] were 40 nM and 296 nM, respectively. In addition, the outcome in series [2], in [3], in series [5] and in series [12] was Active. The half-life in series [4] was 2.97 h. For the same molecule, the Drug uptake result in series [6] was “Active”. For the same molecule, the Activity in series [7] was 4.72%; in [9], “Dose-dependent effect”. Besides, in series [8], the AUC at 48 h amounted to 21500 ng·h/mL. The molecule also had a CL/F in series [11] of 11.3 mL/min.

Consider `CCn1c(C(=O)NCCCN2CCOCC2)ccc1C(CC)(CC)c1ccc(OCCC(O)(CC)CC)c(C)c1`, for which the values for the IC50 in series [1] and in [10] were 1570 nM and 406 nM, respectively. Besides, the outcome in series [2], in series [3], in series [5] and in series [12] was Active. Moreover, in [4], the half-life was 4.75 h. In addition, the metabolised at 24 h, 1 µM in [13] came out at 6%. The molecule also showed a Drug uptake in series [6] of 37.9%. In addition, the Activity in [7] is 6.96%; in series [9] it was “Dose-dependent effect”; in series [14] it was “Toxic”. Besides, in [8], the AUC at 48 h turned out to be 15300 ng·h/mL. In series [11], this molecule showed a CL/F of 13 mL/min.
